Measurements from ChEMBL document CHEMBL4138275, “Taccalonolide Microtubule Stabilizers Generated Using Semisynthesis Define the Effects of Mono Acyloxy Moieties at C-7 or C-15 and Disubstitutions at C-7 and C-25” (J Nat Prod, 2018).
Activity calls are given as the source filed them. The calls are words filed in the database; no cut-off is given here.

Key:
[1] = tested on: HeLa; experiment: Antiproliferative activity against human HeLa cells after 48 hrs by sulforhodamine B assay; format: functional, cell-based
Method in brief: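 HeLa cells (STR-validated) grown in BME with 10% FBS and gentamycin, seeded 2500/well, left to adhere overnight, then exposed to compounds for 48 h. Cell density read by sulforhodamine B staining. IC50 is the concentration giving 50% inhibition of cell density versus vehicle, fitted by nonlinear regression. Mean of 3 or 4 experiments, each in triplicate, ±SD.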

[2] = tested on: HeLa; experiment: Induction of microtubule stabilization in human HeLa cells assessed as formation of multiple aberrant mitotic spindle at 5 times IC50 after 18 hrs by indirect immunofluorescence assay; format: cell-based
Method in brief: (§1)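 HeLa cells treated for 18 h at 5-fold each compound's own antiproliferative IC50, with EtOH as vehicle control. Mitotic and interphase microtubules stained by indirect immunofluorescence with a β-tubulin antibody and viewed by fluorescence microscopy.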

[3] = tested on: HeLa; experiment: Induction of microtubule stabilization in human HeLa cells assessed as bundling of interphase microtubule at 5 times IC50 after 18 hrs by indirect immunofluorescence assay; format: cell-based; method in brief: as §1
[4] = species on record: Sus scrofa; experiment: Induction of porcine brain tubulin polymerization at 5 uM by turbidimetric method
Method in brief: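 Compound or vehicle (1% EtOH) added; samples prepared on ice, then warmed to 37 °C to start polymerization. Rate and extent followed turbidimetrically at 340 nm.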

| SMILES | IC50 [1] [nM] | Activity [2] | Activity [3] | Activity [4] |
| --- | --- | --- | --- | --- |
| CC(=O)O[C@H]1[C@H]2[C@H]([C@@H]3[C@@H](O)[C@@H]4[C@H]([C@H](C)[C@H]5O[C@]56OC(=O)[C@@](C)(OC(=O)C(C)C)[C@]46C)[C@@]3(C)[C@H]1OC(C)=O)[C@@H](OC(=O)C(C)C)C(=O)[C@H]1C[C@@H]3O[C@@H]3[C@H](OC(C)=O)[C@]21C | 790 | Active |  |  |
| CC(=O)O[C@H]1[C@H]2[C@H]([C@@H]3[C@@H](O)[C@@H]4[C@H]([C@H](C)[C@H]5O[C@]56OC(=O)[C@@](C)(O)[C@]46C)[C@@]3(C)[C@H]1OC(C)=O)[C@@H](OC(=O)c1ccc3c(c1)C(=O)c1ccccc1C3=O)C(=O)[C@H]1C[C@@H]3O[C@@H]3[C@H](OC(C)=O)[C@]21C | 22 |  |  |  |
| CC(=O)O[C@H]1[C@H]2[C@H]([C@@H]3[C@@H](OC=O)[C@@H]4[C@H]([C@H](C)C=C5OC(=O)[C@@](C)(O)[C@@]54C)[C@@]3(C)[C@H]1OC(C)=O)[C@@H](O)C(=O)[C@H]1C[C@@H]3O[C@@H]3[C@H](OC(C)=O)[C@]21C | > 20000 |  |  |  |
| CC(=O)O[C@H]1[C@H]2[C@H]([C@@H]3[C@@H](OC(=O)CC(C)C)[C@@H]4[C@H]([C@H](C)C=C5OC(=O)[C@@](C)(O)[C@@]54C)[C@@]3(C)[C@H]1OC(C)=O)[C@@H](O)C(=O)[C@H]1C[C@@H]3O[C@@H]3[C@H](OC(C)=O)[C@]21C | 1500 |  |  |  |
| CC(=O)O[C@H]1[C@H]2[C@H]([C@@H]3[C@@H](O)[C@@H]4[C@H]([C@H](C)C=C5OC(=O)[C@@](C)(OC(=O)C(C)C)[C@@]54C)[C@@]3(C)[C@H]1OC(C)=O)[C@@H](OC(=O)C(C)C)C(=O)[C@H]1C[C@@H]3O[C@@H]3[C@H](OC(C)=O)[C@]21C | > 20000 |  |  |  |
| CC(=O)O[C@H]1[C@H]2[C@H]([C@@H]3[C@@H](O)[C@@H]4[C@H]([C@H](C)[C@H]5O[C@]56OC(=O)[C@@](C)(OC(=O)c5ccc7c(c5)C(=O)c5ccccc5C7=O)[C@]46C)[C@@]3(C)[C@H]1OC(C)=O)[C@@H](OC(=O)c1ccc3c(c1)C(=O)c1ccccc1C3=O)C(=O)[C@H]1C[C@@H]3O[C@@H]3[C@H](OC(C)=O)[C@]21C | 3000 |  |  |  |
| CC(=O)O[C@H]1[C@H]2[C@H]([C@@H]3[C@@H](OC(=O)C(C)(C)C)[C@@H]4[C@H]([C@H](C)C=C5OC(=O)[C@@](C)(O)[C@@]54C)[C@@]3(C)[C@H]1OC(C)=O)[C@@H](O)C(=O)[C@H]1C[C@@H]3O[C@@H]3[C@H](OC(C)=O)[C@]21C | 2400 |  |  |  |
| CC(=O)O[C@H]1[C@H]2[C@H]([C@@H]3[C@@H](OC=O)[C@@H]4[C@H]([C@H](C)[C@H]5O[C@]56OC(=O)[C@@](C)(O)[C@]46C)[C@@]3(C)[C@H]1OC(C)=O)[C@@H](O)C(=O)[C@H]1C[C@@H]3O[C@@H]3[C@H](OC(C)=O)[C@]21C | 8.4 | Active |  |  |
| CC(=O)O[C@H]1[C@H]2[C@H]([C@@H]3[C@@H](OC(=O)C(C)C)[C@@H]4[C@H]([C@H](C)C=C5OC(=O)[C@@](C)(O)[C@@]54C)[C@@]3(C)[C@H]1OC(C)=O)[C@@H](O)C(=O)[C@H]1C[C@@H]3O[C@@H]3[C@H](OC(C)=O)[C@]21C | > 20000 |  |  |  |
| CC(=O)O[C@H]1[C@H]2[C@H]([C@@H]3[C@@H](O)[C@@H]4[C@H]([C@H](C)[C@H]5O[C@]56OC(=O)[C@@](C)(O)[C@]46C)[C@@]3(C)[C@H]1OC(C)=O)[C@@H](OC(=O)C(C)C)C(=O)[C@H]1C[C@@H]3O[C@@H]3[C@H](OC(C)=O)[C@]21C | 19 | Active | Active |  |
| CC(=O)O[C@H]1[C@H]2[C@H]([C@@H]3[C@@H](O)[C@@H]4[C@H]([C@H](C)[C@H]5O[C@]56OC(=O)[C@@](C)(OC(=O)CC(C)C)[C@]46C)[C@@]3(C)[C@H]1OC(C)=O)[C@@H](OC(=O)CC(C)C)C(=O)[C@H]1C[C@@H]3O[C@@H]3[C@H](OC(C)=O)[C@]21C | 250 | Active | Active |  |
| CC(=O)O[C@H]1[C@H]2[C@H]([C@@H]3[C@@H](OC(=O)c4ccc5c(c4)C(=O)c4ccccc4C5=O)[C@@H]4[C@H]([C@H](C)C=C5OC(=O)[C@@](C)(O)[C@@]54C)[C@@]3(C)[C@H]1OC(C)=O)[C@@H](O)C(=O)[C@H]1C[C@@H]3O[C@@H]3[C@H](OC(C)=O)[C@]21C | 7100 |  |  |  |
| CC(=O)O[C@@H]1[C@H]2[C@H]3[C@H]([C@H](OC(C)=O)[C@H](OC(C)=O)[C@]2(C)[C@@H]2[C@@H]1[C@]1(C)C(=C[C@H]2C)OC(=O)[C@@]1(C)O)[C@]1(C)[C@H](C[C@@H]2O[C@@H]2[C@@H]1OC(C)=O)C(=O)[C@@H]3O [TACCALONOLIDE A] | 5400 |  |  |  |
| CC(=O)O[C@H]1[C@H]2[C@H]([C@@H]3[C@@H](O)[C@@H]4[C@H]([C@H](C)C=C5OC(=O)[C@@](C)(O)[C@@]54C)[C@@]3(C)[C@H]1OC(C)=O)[C@@H](OC(=O)C(C)C)C(=O)[C@H]1C[C@@H]3O[C@@H]3[C@H](OC(C)=O)[C@]21C | 4700 |  |  |  |
| CC(=O)O[C@H]1[C@H]2[C@H]([C@@H]3[C@@H](O)[C@@H]4[C@H]([C@H](C)C=C5OC(=O)[C@@](C)(O)[C@@]54C)[C@@]3(C)[C@H]1OC(C)=O)[C@@H](OC(=O)C(C)(C)C)C(=O)[C@H]1C[C@@H]3O[C@@H]3[C@H](OC(C)=O)[C@]21C | 10000 |  |  |  |
| CC(=O)O[C@H]1[C@H]2[C@H]([C@@H]3[C@@H](O)[C@@H]4[C@H]([C@H](C)[C@H]5O[C@]56OC(=O)[C@@](C)(OC(=O)C5CC5)[C@]46C)[C@@]3(C)[C@H]1OC(C)=O)[C@@H](OC(=O)C1CC1)C(=O)[C@H]1C[C@@H]3O[C@@H]3[C@H](OC(C)=O)[C@]21C | 130 | Active | Active |  |
| CC(=O)O[C@H]1[C@H]2[C@H]([C@@H]3[C@@H](OC(=O)C4CC4)[C@@H]4[C@H]([C@H](C)C=C5OC(=O)[C@@](C)(O)[C@@]54C)[C@@]3(C)[C@H]1OC(C)=O)[C@@H](O)C(=O)[C@H]1C[C@@H]3O[C@@H]3[C@H](OC(C)=O)[C@]21C | > 20000 |  |  |  |
| CC(=O)O[C@H]1[C@H]2[C@H]([C@@H]3[C@@H](OC(=O)c4ccc5c(c4)C(=O)c4ccccc4C5=O)[C@@H]4[C@H]([C@H](C)[C@H]5O[C@]56OC(=O)[C@@](C)(O)[C@]46C)[C@@]3(C)[C@H]1OC(C)=O)[C@@H](O)C(=O)[C@H]1C[C@@H]3O[C@@H]3[C@H](OC(C)=O)[C@]21C | 38 |  |  |  |
| CC(=O)O[C@H]1[C@H]2[C@H]([C@@H]3[C@@H](O)[C@@H]4[C@H]([C@H](C)C=C5OC(=O)[C@@](C)(O)[C@@]54C)[C@@]3(C)[C@H]1OC(C)=O)[C@@H](OC(=O)CC(C)C)C(=O)[C@H]1C[C@@H]3O[C@@H]3[C@H](OC(C)=O)[C@]21C | > 20000 |  |  |  |
| CC(=O)O[C@H]1[C@H]2[C@H]([C@@H]3[C@@H](O)[C@@H]4[C@H]([C@H](C)C=C5OC(=O)[C@@](C)(OC(=O)C6CC6)[C@@]54C)[C@@]3(C)[C@H]1OC(C)=O)[C@@H](OC(=O)C1CC1)C(=O)[C@H]1C[C@@H]3O[C@@H]3[C@H](OC(C)=O)[C@]21C | > 20000 |  |  |  |
| CC(=O)O[C@H]1[C@H]2[C@H]([C@@H]3[C@@H](O)[C@@H]4[C@H]([C@H](C)C=C5OC(=O)[C@@](C)(OC(=O)CC(C)C)[C@@]54C)[C@@]3(C)[C@H]1OC(C)=O)[C@@H](OC(=O)CC(C)C)C(=O)[C@H]1C[C@@H]3O[C@@H]3[C@H](OC(C)=O)[C@]21C | > 20000 |  |  |  |
| CC(=O)O[C@H]1[C@H]2[C@H]([C@@H]3[C@@H](O)[C@@H]4[C@H]([C@H](C)[C@H]5O[C@]56OC(=O)[C@@](C)(O)[C@]46C)[C@@]3(C)[C@H]1OC(C)=O)[C@@H](OC(=O)C(C)(C)C)C(=O)[C@H]1C[C@@H]3O[C@@H]3[C@H](OC(C)=O)[C@]21C | 9 | Active | Active | Active |
| CC(=O)O[C@H]1[C@H]2[C@H]([C@@H]3[C@@H](O)[C@@H]4[C@H]([C@H](C)C=C5OC(=O)[C@@](C)(O)[C@@]54C)[C@@]3(C)[C@H]1OC(C)=O)[C@@H](OC(=O)c1ccc3c(c1)C(=O)c1ccccc1C3=O)C(=O)[C@H]1C[C@@H]3O[C@@H]3[C@H](OC(C)=O)[C@]21C | 3400 |  |  |  |
| CC(=O)O[C@H]1[C@H]2[C@H]([C@@H]3[C@@H](O)[C@@H]4[C@H]([C@H](C)C=C5OC(=O)[C@@](C)(OC(=O)c6ccc7c(c6)C(=O)c6ccccc6C7=O)[C@@]54C)[C@@]3(C)[C@H]1OC(C)=O)[C@@H](OC(=O)c1ccc3c(c1)C(=O)c1ccccc1C3=O)C(=O)[C@H]1C[C@@H]3O[C@@H]3[C@H](OC(C)=O)[C@]21C | > 20000 |  |  |  |
